Laboratory results: ChEMBL document CHEMBL1154626, “Novel, potent, and selective quinoxaline-based 5-HT(3) receptor ligands. 1. Further structure-activity relationships and pharmacological characterization” (J Med Chem, 2009)
Calls of active or inactive are those of the source. The calls are words filed in the database; no cut-off is given here.

Key:
[1] = biological target: T1, 5-hydroxytryptamine receptor 3A (Rattus norvegicus, UniProt P35563); experiment: Displacement of [3H]LY278584 from 5HT3 receptor in rat cortical homogenate
T1 sequence (P35563 whole entry): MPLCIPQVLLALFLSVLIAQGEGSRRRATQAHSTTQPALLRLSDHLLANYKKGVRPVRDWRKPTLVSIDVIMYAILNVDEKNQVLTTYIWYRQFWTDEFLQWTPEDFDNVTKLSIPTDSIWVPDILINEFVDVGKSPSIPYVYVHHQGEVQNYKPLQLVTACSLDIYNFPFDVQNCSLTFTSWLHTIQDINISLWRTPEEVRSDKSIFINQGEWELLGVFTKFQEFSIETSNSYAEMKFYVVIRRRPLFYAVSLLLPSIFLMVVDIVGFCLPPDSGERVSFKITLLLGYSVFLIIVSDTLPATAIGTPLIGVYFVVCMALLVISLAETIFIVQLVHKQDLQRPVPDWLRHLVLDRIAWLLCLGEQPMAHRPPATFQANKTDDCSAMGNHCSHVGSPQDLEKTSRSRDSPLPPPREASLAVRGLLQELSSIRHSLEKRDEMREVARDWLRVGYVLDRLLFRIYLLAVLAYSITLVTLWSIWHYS
How it was run: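 Rat cortical homogenate, competition against [3H]LY278584 binding. Ki is the concentration giving half-maximal inhibition of binding, as the mean ± S.E.M. of three determinations.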

Rattus norvegicus [2] = experiment: Agonist activity at 5HT3 receptor in iv dosed Sprague-Dawley rat assessed as induction of bradycardia measured after 5 to 30 mins post-treatment by von Bezold-Jarisch reflex test; format: functional
How it was run: (§1)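 Urethane-anesthetized rats, compound given iv. Agonism was scored as the compound itself evoking the von Bezold-Jarisch reflex (bradycardia). Antagonism was tested by giving the compound iv 5, 15 or 30 min before phenylbiguanide (PBG) and scoring the reduction of PBG-evoked bradycardia. ED50 is the dose giving half of the maximal bradycardia evoked by the same compound.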

Rattus norvegicus [3] = experiment: Antagonist activity at 5HT3 receptor in iv dosed Sprague-Dawley rat assessed as inhibition of 1-phenylbiguanide-induced bradycardia administered 5 mins before 1-phenylbiguanide challenge measured after 5 to 30 mins post-treatment by von Bezold-Jarisch reflex test; format: functional; how it was run: as §1
Rattus norvegicus [4] = experiment: Agonist activity at 5HT3 receptor in Sprague-Dawley rat assessed as induction of bradycardia at 10 ug/kg, iv measured after 5 to 30 mins post-treatment by von Bezold-Jarisch reflex test; format: functional; how it was run: as §1
Rattus norvegicus [5] = experiment: Antagonist activity at 5HT3 receptor in Sprague-Dawley rat assessed as inhibition of 1-phenylbiguanide-induced bradycardia at 10 ug/kg, iv administered 5 mins before 1-phenylbiguanide challenge measured after 5 to 30 mins post-treatment by von Bezold-Jarisch reflex test; format: functional; parameters: scale not given: the % may be the effect or the level left; how it was run: as §1
[6] = biological target: T2, Adrenergic receptor alpha-1 (Rattus norvegicus, UniProt P15823+P23944+P43140); experiment: Displacement of [3H]prazosin from adrenergic alpha1 receptor in rat cortex
T2 sequence (P15823 whole entry): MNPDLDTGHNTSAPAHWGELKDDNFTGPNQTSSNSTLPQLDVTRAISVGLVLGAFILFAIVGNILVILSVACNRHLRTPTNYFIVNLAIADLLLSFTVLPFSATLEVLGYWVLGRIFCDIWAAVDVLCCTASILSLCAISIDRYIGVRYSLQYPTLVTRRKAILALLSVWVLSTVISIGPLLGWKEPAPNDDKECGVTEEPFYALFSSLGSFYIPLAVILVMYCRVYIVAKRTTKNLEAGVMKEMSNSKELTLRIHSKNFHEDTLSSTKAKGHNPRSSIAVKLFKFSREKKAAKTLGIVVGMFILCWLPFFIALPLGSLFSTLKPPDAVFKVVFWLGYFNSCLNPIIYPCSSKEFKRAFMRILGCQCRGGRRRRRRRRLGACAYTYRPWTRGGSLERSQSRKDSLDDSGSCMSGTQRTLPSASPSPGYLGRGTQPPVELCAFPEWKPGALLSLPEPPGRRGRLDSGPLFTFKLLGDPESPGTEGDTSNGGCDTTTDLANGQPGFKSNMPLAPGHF
T2 sequence (P23944 whole entry): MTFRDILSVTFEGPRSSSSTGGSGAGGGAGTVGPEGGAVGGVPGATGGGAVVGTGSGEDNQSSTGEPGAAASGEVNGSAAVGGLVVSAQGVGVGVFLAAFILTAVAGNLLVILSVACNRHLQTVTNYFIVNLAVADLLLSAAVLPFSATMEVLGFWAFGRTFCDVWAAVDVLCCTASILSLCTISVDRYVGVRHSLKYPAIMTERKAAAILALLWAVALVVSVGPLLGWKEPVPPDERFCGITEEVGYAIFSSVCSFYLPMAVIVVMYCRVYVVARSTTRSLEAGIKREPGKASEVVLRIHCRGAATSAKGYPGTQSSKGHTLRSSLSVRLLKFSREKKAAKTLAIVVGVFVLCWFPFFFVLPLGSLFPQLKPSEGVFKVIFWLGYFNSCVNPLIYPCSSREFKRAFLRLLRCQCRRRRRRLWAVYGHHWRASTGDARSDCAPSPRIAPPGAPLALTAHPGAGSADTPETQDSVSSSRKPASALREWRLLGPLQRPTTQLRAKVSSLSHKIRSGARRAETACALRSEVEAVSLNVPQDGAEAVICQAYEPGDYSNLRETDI
T2 sequence (P43140 whole entry): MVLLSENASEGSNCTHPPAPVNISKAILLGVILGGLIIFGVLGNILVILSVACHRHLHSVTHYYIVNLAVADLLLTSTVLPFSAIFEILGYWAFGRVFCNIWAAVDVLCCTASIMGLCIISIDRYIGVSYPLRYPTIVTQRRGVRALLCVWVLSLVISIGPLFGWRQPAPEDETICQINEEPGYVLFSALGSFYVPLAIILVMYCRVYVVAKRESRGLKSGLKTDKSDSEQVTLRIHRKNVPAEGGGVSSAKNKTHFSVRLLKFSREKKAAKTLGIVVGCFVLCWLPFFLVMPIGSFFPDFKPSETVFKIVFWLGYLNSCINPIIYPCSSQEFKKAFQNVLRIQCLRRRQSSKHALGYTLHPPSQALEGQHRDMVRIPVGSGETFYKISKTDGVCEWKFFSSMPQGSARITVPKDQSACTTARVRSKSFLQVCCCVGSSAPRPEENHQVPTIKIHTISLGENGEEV

[7] = biological target: T3, 5-hydroxytryptamine receptor 3A (Cavia porcellus, UniProt O70212); experiment: Antagonist activity at 5HT3 receptor in spontaneously beating guinea pig right atrium assessed as inhibition of serotonin-induced maximum response by noncompetitive binding assay; format: tissue-based, Cardiac atrium; conditions: read-out: IC50
T3 sequence (O70212 whole entry): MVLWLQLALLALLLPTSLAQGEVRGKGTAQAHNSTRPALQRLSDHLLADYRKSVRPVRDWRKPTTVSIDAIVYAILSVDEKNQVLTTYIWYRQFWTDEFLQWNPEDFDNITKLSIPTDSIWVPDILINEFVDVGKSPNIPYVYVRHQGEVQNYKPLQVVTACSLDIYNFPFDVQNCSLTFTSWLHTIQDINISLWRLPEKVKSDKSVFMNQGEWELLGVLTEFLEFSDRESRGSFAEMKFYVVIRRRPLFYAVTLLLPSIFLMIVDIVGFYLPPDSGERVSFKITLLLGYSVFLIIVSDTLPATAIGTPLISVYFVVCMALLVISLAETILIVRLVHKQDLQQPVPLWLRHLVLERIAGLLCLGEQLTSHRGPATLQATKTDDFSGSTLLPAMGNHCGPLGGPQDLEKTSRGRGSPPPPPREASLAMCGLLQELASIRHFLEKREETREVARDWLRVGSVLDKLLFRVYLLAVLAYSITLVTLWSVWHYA
How it was run: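 Spontaneously beating guinea pig right atria, exposed 30 min to test compound at 10 μM, followed by cumulative 5-HT log concentration-response curves versus control. Mean ± SEM of five to seven observations.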

Rattus norvegicus [8] = experiment: Agonist activity at 5HT3 receptor in Sprague-Dawley rat assessed as induction of bradycardia at 50 ug/kg, iv measured after 5 to 30 mins post-treatment by von Bezold-Jarisch reflex test; format: functional; how it was run: as §1
Rattus norvegicus [9] = experiment: Antagonist activity at 5HT3 receptor in Sprague-Dawley rat assessed as inhibition of 1-phenylbiguanide-induced bradycardia at 50 ug/kg, iv administered 5 mins before 1-phenylbiguanide challenge measured after 5 to 30 mins post-treatment by von Bezold-Jarisch reflex test; format: functional; parameters: scale not given: the % may be the effect or the level left; how it was run: as §1
Rattus norvegicus [10] = experiment: Agonist activity at 5HT3 receptor in Sprague-Dawley rat assessed as induction of bradycardia at 100 ug/kg, iv measured after 5 to 30 mins post-treatment by von Bezold-Jarisch reflex test; format: functional; how it was run: as §1
Rattus norvegicus [11] = experiment: Antagonist activity at 5HT3 receptor in Sprague-Dawley rat assessed as inhibition of 1-phenylbiguanide-induced bradycardia at 100 ug/kg, iv administered 5 mins before 1-phenylbiguanide challenge measured after 5 to 30 mins post-treatment by von Bezold-Jarisch reflex test; format: functional; how it was run: as §1
[12] = biological target: T4, 5-hydroxytryptamine receptor 1A (Rattus norvegicus, UniProt P19327); experiment: Displacement of [3H]8-OHDPAT from 5HT1A receptor in rat hippocampus; format: tissue-based
T4 sequence (P19327 whole entry): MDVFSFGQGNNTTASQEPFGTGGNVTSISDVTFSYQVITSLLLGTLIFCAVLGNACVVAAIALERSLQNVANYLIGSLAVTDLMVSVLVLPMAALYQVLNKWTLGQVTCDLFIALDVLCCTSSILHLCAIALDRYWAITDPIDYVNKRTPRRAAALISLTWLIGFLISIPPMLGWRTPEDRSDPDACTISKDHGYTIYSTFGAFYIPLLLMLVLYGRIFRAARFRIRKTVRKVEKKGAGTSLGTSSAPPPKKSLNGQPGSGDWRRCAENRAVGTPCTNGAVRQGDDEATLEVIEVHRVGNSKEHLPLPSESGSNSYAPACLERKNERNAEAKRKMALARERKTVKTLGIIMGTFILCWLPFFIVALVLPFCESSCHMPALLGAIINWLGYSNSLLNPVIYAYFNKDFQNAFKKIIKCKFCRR

[13] = biological target: 5-hydroxytryptamine receptor 2A (Rattus norvegicus, UniProt P14842); experiment: Displacement of [3H]ketanserin from 5HT2A receptor in rat cortex
[14] = biological target: T5, Alpha-2A adrenergic receptor (Rattus norvegicus, UniProt P22909); experiment: Displacement of [3H]RX821002 from adrenergic alpha2 receptor in rat cortex
T5 sequence (P22909 whole entry): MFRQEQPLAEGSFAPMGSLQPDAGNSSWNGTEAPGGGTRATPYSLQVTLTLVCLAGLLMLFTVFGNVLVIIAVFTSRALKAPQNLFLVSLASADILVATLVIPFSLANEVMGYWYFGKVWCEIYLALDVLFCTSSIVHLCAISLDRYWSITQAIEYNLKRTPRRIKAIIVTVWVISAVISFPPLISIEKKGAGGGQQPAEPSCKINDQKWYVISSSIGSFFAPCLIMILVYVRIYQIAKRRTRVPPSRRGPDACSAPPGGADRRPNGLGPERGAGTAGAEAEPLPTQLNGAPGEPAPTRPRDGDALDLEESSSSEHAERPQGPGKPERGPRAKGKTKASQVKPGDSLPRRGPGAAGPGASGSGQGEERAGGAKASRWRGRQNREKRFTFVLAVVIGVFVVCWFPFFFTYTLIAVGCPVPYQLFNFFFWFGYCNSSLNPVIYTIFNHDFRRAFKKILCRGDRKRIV

D(1A) dopamine receptor = D(1A) dopamine receptor (Rattus norvegicus, UniProt P18901); experiment: Displacement of [3H]SCH-23390 from dopamine D1 receptor in rat striatum
D(2) dopamine receptor = D(2) dopamine receptor (Rattus norvegicus, UniProt P61169); experiment: Displacement of [3H]spiperone from dopamine D2 receptor in rat striatum
D(2) dopamine receptor, sequence (P61169 whole entry): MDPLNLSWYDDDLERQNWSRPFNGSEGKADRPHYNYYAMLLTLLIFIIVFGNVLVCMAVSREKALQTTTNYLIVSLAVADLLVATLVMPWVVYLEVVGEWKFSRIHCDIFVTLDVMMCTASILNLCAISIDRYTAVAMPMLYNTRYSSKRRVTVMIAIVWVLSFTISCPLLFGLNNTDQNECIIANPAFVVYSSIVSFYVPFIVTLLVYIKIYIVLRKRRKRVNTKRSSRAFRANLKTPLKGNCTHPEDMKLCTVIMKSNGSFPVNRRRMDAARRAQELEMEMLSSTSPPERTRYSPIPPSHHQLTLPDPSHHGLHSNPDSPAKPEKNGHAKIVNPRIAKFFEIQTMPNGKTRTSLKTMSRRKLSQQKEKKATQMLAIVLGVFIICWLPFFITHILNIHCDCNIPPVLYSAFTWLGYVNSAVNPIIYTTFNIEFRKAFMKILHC

D(1A) dopamine receptor, sequence (P18901 whole entry): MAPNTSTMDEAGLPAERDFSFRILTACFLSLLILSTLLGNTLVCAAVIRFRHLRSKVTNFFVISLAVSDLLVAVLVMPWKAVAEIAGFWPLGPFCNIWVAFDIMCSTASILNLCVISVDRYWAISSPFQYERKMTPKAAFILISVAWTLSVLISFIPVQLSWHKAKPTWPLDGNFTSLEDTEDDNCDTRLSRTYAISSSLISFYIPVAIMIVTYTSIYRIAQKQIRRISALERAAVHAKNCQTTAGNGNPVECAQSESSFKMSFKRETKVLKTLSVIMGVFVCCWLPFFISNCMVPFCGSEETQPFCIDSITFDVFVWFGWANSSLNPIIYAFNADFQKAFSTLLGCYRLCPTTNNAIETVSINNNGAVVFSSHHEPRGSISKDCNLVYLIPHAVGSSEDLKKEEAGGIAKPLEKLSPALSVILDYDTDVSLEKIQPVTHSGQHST
5-hydroxytryptamine receptor 2A, sequence (P14842 whole entry): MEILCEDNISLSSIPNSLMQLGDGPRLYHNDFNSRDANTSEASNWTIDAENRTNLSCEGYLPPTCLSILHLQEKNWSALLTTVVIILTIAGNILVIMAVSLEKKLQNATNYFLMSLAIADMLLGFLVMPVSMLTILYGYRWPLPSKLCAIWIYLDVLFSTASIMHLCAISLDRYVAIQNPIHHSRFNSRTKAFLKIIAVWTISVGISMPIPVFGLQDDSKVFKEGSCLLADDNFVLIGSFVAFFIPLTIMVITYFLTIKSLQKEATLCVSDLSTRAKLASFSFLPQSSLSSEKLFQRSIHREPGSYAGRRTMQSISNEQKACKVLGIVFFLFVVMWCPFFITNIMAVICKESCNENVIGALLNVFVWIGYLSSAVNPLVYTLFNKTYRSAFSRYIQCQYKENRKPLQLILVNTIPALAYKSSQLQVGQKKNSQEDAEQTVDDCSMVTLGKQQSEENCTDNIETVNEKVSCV

Cc1cccc2nc(N3CCN(CCn4ccnc4)CC3)c3cccn3c12
Ki ([1]; read-out: Ki): 17.8 nM

Fc1ccc2c(c1)nc(N1CCN(Cc3ccccc3)CC1)c1cccn12
Ki [1]: 13 nM

Cc1cccc2nc(N3CCN(Cc4ccccc4)CC3)c3cccn3c12
Ki [1]: 8.8 nM

Cc1cccc2nc(N3CCN(Cc4c[nH]cn4)CC3)c3cccn3c12
ED50 (Rattus norvegicus [2]): 0.037 mg/kg
ID50 (Rattus norvegicus [3]): 0.0035 mg/kg
Activity (Rattus norvegicus [4]): inactive
Activity (Rattus norvegicus [5]): 60%
Ki [6]: > 10000 nM

Fc1ccc2c(c1)nc(N1CCN(CCc3cnc[nH]3)CC1)c1cccn12
Ki ([1]; read-out: Ki): 330 nM

CN1CCN(c2nc3cc(F)ccc3n3cccc23)CC1
Ki ([1]; read-out: Ki): 0.81 nM
ID50 (Rattus norvegicus [3]): 0.6 mg/kg

Fc1ccc2c(c1)nc(N1CCN(CCn3ccnc3)CC1)c1cccn12
Ki ([1]; read-out: Ki): 22.2 nM

Oc1ccc2c(c1)nc(N1CCN(Cc3c[nH]cn3)CC1)c1cccn12
Ki ([1]; read-out: Ki): 2.25 nM
IC50 [7]: 2630 nM
ED50 (Rattus norvegicus [2]): 0.028 mg/kg
ID50 (Rattus norvegicus [3]): 0.0065 mg/kg
Activity (Rattus norvegicus [4]): 45%
Activity (Rattus norvegicus [5]): 62%
Activity (Rattus norvegicus [8]): 50%
Activity (Rattus norvegicus [9]): 90%

NNC(=O)CN1CCN(c2nc3cc(F)ccc3n3cccc23)CC1
Ki ([1]; read-out: Ki): 44.3 nM
ED50 (Rattus norvegicus [2]): 0.057 mg/kg
Activity (Rattus norvegicus [4]): inactive
Activity (Rattus norvegicus [5]): inactive
Activity (Rattus norvegicus [9]): inactive
Activity (Rattus norvegicus [10]): 80%
Activity (Rattus norvegicus [11]): inactive

Fc1ccc2c(c1)nc(N1CCN(CC3=NCCN3)CC1)c1cccn12
Ki ([1]; read-out: Ki): 30 nM

Fc1ccc2c(c1)nc(N1CCN(Cc3ncc[nH]3)CC1)c1cccn12
Ki ([1]; read-out: Ki): 5.6 nM
Ki [12]: > 10000 nM
Ki [13]: > 10000 nM
Ki [6]: > 10000 nM
Ki [14]: > 10000 nM
Ki (D(1A) dopamine receptor): > 10000 nM
Ki (D(2) dopamine receptor): > 10000 nM

CN1CCN(c2nc3cccc(F)c3n3cccc23)CC1
Ki ([1]; read-out: Ki): 0.44 nM
ID50 (Rattus norvegicus [3]): 0.12 mg/kg

Cc1cccc2nc(N3CCN(C)CC3)c3cccn3c12
Ki ([1]; read-out: Ki): 0.79 nM

Cc1cccc2nc(N3CCN(Cc4cnc[nH]4)CC3)c3cccn3c12
Ki ([1]; read-out: Ki): 0.49 nM
Ki [12]: > 10000 nM
Ki [13]: 9810 nM
Ki [14]: > 10000 nM
Ki (D(1A) dopamine receptor): > 10000 nM
Ki (D(2) dopamine receptor): > 10000 nM
